Assay results: ChEMBL document CHEMBL5058577, “EUbOPEN Chemogenomics Library 2 (Multiplex)” (2022)

Tested on: U2OS
Assay: Multiplex assay against U2OS
Assay type: toxicity, cell-based
Conditions: human
Method in brief: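 On a CQ1 microscope at 37°C and 5% CO2, live cells were imaged after compound addition. They had been stained at seeding with Hoechst33342, BioTracker Green Microtubule Cytoskeleton Dye, MitoTracker Red and Annexin V Alexa Fluor 680. CellPathfinder machine-learning gating assigned cells to Hoechst high-intensity objects or normal cells, normal cells to healthy, pyknosed or fragmented nuclei, and pyknosed cells to mitotic or apoptotic. Tubulin, mitochondrial-mass and membrane-permeability phenotypes are per cents of healthy-nucleus cells.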

[1] = 12 h, 1 µM, compound concentration 1 uM, replicate 1
[2] = 12 h, 1 µM, compound concentration 1 uM, replicate 2
[3] = 12 h, 10 µM, compound concentration 10 uM, replicate 1
[4] = 12 h, 10 µM, compound concentration 10 uM, replicate 2
[5] = 24 h, 1 µM, compound concentration 1 uM, replicate 1
[6] = 24 h, 1 µM, compound concentration 1 uM, replicate 2
[7] = 24 h, 10 µM, compound concentration 10 uM, replicate 1
[8] = 24 h, 10 µM, compound concentration 10 uM, replicate 2
[9] = 48 h, 1 µM, compound concentration 1 uM, replicate 1
[10] = 48 h, 1 µM, compound concentration 1 uM, replicate 2
[11] = 48 h, 10 µM, compound concentration 10 uM, replicate 1
[12] = 48 h, 10 µM, compound concentration 10 uM, replicate 2

Compound: CC(=O)NCCc1c(Cc2ccccc2)[nH]c2ccccc12 [LUZINDOLE]
- Population Apoptotic (%) [1]: 72%
- Population Fragmented Nuclei (%) [1]: 25%
- Population Healthy Nuclei (%) [1]: 65%
- Population Hoechst High Intensity Objects (%) [1]: 3%
- Population Membrane Permeable-Phenotype (%) [1]: 3%
- Population Mitochondria Different-Phenotype (%) [1]: 4%
- Population Mitotic Cells (%) [1]: 27%
- Population Normal (%) [1]: 96%
- Population Pyknosed Nuclei (%) [1]: 9%
- Population Tubulin-Different-Phenotype (%) [1]: 1%
- Total Cell Count [1]: 233
- Population Apoptotic (%) [2]: 100%
- Population Fragmented Nuclei (%) [2]: 19%
- Population Healthy Nuclei (%) [2]: 77%
- Population Hoechst High Intensity Objects (%) [2]: 2%
- Population Membrane Permeable-Phenotype (%) [2]: 6%
- Population Mitochondria Different-Phenotype (%) [2]: 2%
- Population Mitotic Cells (%) [2]: 0%
- Population Normal (%) [2]: 97%
- Population Pyknosed Nuclei (%) [2]: 3%
- Population Tubulin-Different-Phenotype (%) [2]: 2%
- Total Cell Count [2]: 134
- Population Apoptotic (%) [3]: 81%
- Population Fragmented Nuclei (%) [3]: 26%
- Population Healthy Nuclei (%) [3]: 65%
- Population Hoechst High Intensity Objects (%) [3]: 2%
- Population Membrane Permeable-Phenotype (%) [3]: 8%
- Population Mitochondria Different-Phenotype (%) [3]: 3%
- Population Mitotic Cells (%) [3]: 18%
- Population Normal (%) [3]: 97%
- Population Pyknosed Nuclei (%) [3]: 7%
- Population Tubulin-Different-Phenotype (%) [3]: 4%
- Total Cell Count [3]: 291
- Population Apoptotic (%) [4]: 76%
- Population Fragmented Nuclei (%) [4]: 13%
- Population Healthy Nuclei (%) [4]: 78%
- Population Hoechst High Intensity Objects (%) [4]: 1%
- Population Membrane Permeable-Phenotype (%) [4]: 5%
- Population Mitochondria Different-Phenotype (%) [4]: 2%
- Population Mitotic Cells (%) [4]: 23%
- Population Normal (%) [4]: 98%
- Population Tubulin-Different-Phenotype (%) [4]: 3%
- Total Cell Count [4]: 179
- Population Apoptotic (%) [5]: 90%
- Population Fragmented Nuclei (%) [5]: 19%
- Population Healthy Nuclei (%) [5]: 68%
- Population Hoechst High Intensity Objects (%) [5]: 4%
- Population Membrane Permeable-Phenotype (%) [5]: 2%
- Population Mitochondria Different-Phenotype (%) [5]: 3%
- Population Mitotic Cells (%) [5]: 10%
- Population Normal (%) [5]: 95%
- Population Pyknosed Nuclei (%) [5]: 12%
- Population Tubulin-Different-Phenotype (%) [5]: 3%
- Total Cell Count [5]: 260
- Population Apoptotic (%) [6]: 88%
- Population Fragmented Nuclei (%) [6]: 18%
- Population Healthy Nuclei (%) [6]: 70%
- Population Hoechst High Intensity Objects (%) [6]: 0%
- Population Membrane Permeable-Phenotype (%) [6]: 5%
- Population Mitochondria Different-Phenotype (%) [6]: 1%
- Population Mitotic Cells (%) [6]: 11%
- Population Normal (%) [6]: 99%
- Population Pyknosed Nuclei (%) [6]: 10%
- Population Tubulin-Different-Phenotype (%) [6]: 4%
- Total Cell Count [6]: 156
- Population Apoptotic (%) [7]: 88%
- Population Fragmented Nuclei (%) [7]: 25%
- Population Healthy Nuclei (%) [7]: 66%
- Population Hoechst High Intensity Objects (%) [7]: 2%
- Population Membrane Permeable-Phenotype (%) [7]: 6%
- Population Mitochondria Different-Phenotype (%) [7]: 3%
- Population Mitotic Cells (%) [7]: 12%
- Population Normal (%) [7]: 97%
- Population Pyknosed Nuclei (%) [7]: 7%
- Population Tubulin-Different-Phenotype (%) [7]: 4%
- Total Cell Count [7]: 342
- Population Apoptotic (%) [8]: 85%
- Population Fragmented Nuclei (%) [8]: 11%
- Population Healthy Nuclei (%) [8]: 80%
- Population Hoechst High Intensity Objects (%) [8]: 0%
- Population Mitochondria Different-Phenotype (%) [8]: 1%
- Population Mitotic Cells (%) [8]: 15%
- Population Normal (%) [8]: 99%
- Population Pyknosed Nuclei (%) [8]: 8%
- Population Tubulin-Different-Phenotype (%) [8]: 3%
- Total Cell Count [8]: 236
- Population Apoptotic (%) [9]: 91%
- Population Fragmented Nuclei (%) [9]: 16%
- Population Healthy Nuclei (%) [9]: 74%
- Population Hoechst High Intensity Objects (%) [9]: 2%
- Population Membrane Permeable-Phenotype (%) [9]: 3%
- Population Mitochondria Different-Phenotype (%) [9]: 2%
- Population Mitotic Cells (%) [9]: 8%
- Population Normal (%) [9]: 97%
- Population Pyknosed Nuclei (%) [9]: 9%
- Population Tubulin-Different-Phenotype (%) [9]: 2%
- Total Cell Count [9]: 395
- Population Apoptotic (%) [10]: 80%
- Population Fragmented Nuclei (%) [10]: 11%
- Population Healthy Nuclei (%) [10]: 77%
- Population Hoechst High Intensity Objects (%) [10]: 1%
- Population Membrane Permeable-Phenotype (%) [10]: 8%
- Population Mitochondria Different-Phenotype (%) [10]: 1%
- Population Mitotic Cells (%) [10]: 20%
- Population Normal (%) [10]: 98%
- Population Pyknosed Nuclei (%) [10]: 11%
- Population Tubulin-Different-Phenotype (%) [10]: 4%
- Total Cell Count [10]: 217
- Population Apoptotic (%) [11]: 89%
- Population Fragmented Nuclei (%) [11]: 21%
- Population Healthy Nuclei (%) [11]: 69%
- Population Hoechst High Intensity Objects (%) [11]: 2%
- Population Membrane Permeable-Phenotype (%) [11]: 6%
- Population Mitochondria Different-Phenotype (%) [11]: 3%
- Population Mitotic Cells (%) [11]: 10%
- Population Normal (%) [11]: 97%
- Population Pyknosed Nuclei (%) [11]: 8%
- Population Tubulin-Different-Phenotype (%) [11]: 3%
- Total Cell Count [11]: 446
- Population Apoptotic (%) [12]: 100%
- Population Fragmented Nuclei (%) [12]: 11%
- Population Healthy Nuclei (%) [12]: 82%
- Population Hoechst High Intensity Objects (%) [12]: 1%
- Population Membrane Permeable-Phenotype (%) [12]: 5%
- Population Mitochondria Different-Phenotype (%) [12]: 2%
- Population Mitotic Cells (%) [12]: 0%
- Population Normal (%) [12]: 98%
- Population Pyknosed Nuclei (%) [12]: 5%
- Total Cell Count [12]: 354

Compound: N[C@@]1(C(=O)O)CO[C@H]2[C@H](C(=O)O)[C@H]21 [LY-379268]
- Population Apoptotic (%) [1]: 85%
- Population Fragmented Nuclei (%) [1]: 20%
- Population Healthy Nuclei (%) [1]: 76%
- Population Hoechst High Intensity Objects (%) [1]: 0%
- Population Membrane Permeable-Phenotype (%) [1]: 2%
- Population Mitochondria Different-Phenotype (%) [1]: 1%
- Population Mitotic Cells (%) [1]: 14%
- Population Normal (%) [1]: 99%
- Population Pyknosed Nuclei (%) [1]: 3%
- Population Tubulin-Different-Phenotype (%) [1]: 1%
- Total Cell Count [1]: 211
- Population Apoptotic (%) [2]: 100%
- Population Fragmented Nuclei (%) [2]: 17%
- Population Healthy Nuclei (%) [2]: 79%
- Population Membrane Permeable-Phenotype (%) [2]: 8%
- Population Mitochondria Different-Phenotype (%) [2]: 2%
- Population Mitotic Cells (%) [2]: 0%
- Population Pyknosed Nuclei (%) [2]: 2%
- Population Tubulin-Different-Phenotype (%) [2]: 3%
- Total Cell Count [2]: 108
- Population Apoptotic (%) [3]: 63%
- Population Fragmented Nuclei (%) [3]: 30%
- Population Healthy Nuclei (%) [3]: 61%
- Population Hoechst High Intensity Objects (%) [3]: 0%
- Population Membrane Permeable-Phenotype (%) [3]: 8%
- Population Mitochondria Different-Phenotype (%) [3]: 2%
- Population Mitotic Cells (%) [3]: 36%
- Population Normal (%) [3]: 99%
- Population Pyknosed Nuclei (%) [3]: 7%
- Population Tubulin-Different-Phenotype (%) [3]: 3%
- Total Cell Count [3]: 264
- Population Apoptotic (%) [4]: 80%
- Population Fragmented Nuclei (%) [4]: 19%
- Population Healthy Nuclei (%) [4]: 77%
- Population Hoechst High Intensity Objects (%) [4]: 1%
- Population Membrane Permeable-Phenotype (%) [4]: 4%
- Population Mitochondria Different-Phenotype (%) [4]: 1%
- Population Mitotic Cells (%) [4]: 20%
- Population Normal (%) [4]: 98%
- Population Pyknosed Nuclei (%) [4]: 3%
- Population Tubulin-Different-Phenotype (%) [4]: 1%
- Total Cell Count [4]: 143
- Population Apoptotic (%) [5]: 88%
- Population Fragmented Nuclei (%) [5]: 20%
- Population Healthy Nuclei (%) [5]: 71%
- Population Hoechst High Intensity Objects (%) [5]: 1%
- Population Membrane Permeable-Phenotype (%) [5]: 1%
- Population Mitochondria Different-Phenotype (%) [5]: 1%
- Population Mitotic Cells (%) [5]: 11%
- Population Normal (%) [5]: 98%
- Population Pyknosed Nuclei (%) [5]: 7%
- Population Tubulin-Different-Phenotype (%) [5]: 1%
- Total Cell Count [5]: 245
- Population Apoptotic (%) [6]: 100%
- Population Fragmented Nuclei (%) [6]: 11%
- Population Healthy Nuclei (%) [6]: 79%
- Population Hoechst High Intensity Objects (%) [6]: 0%
- Population Membrane Permeable-Phenotype (%) [6]: 12%
- Population Mitochondria Different-Phenotype (%) [6]: 2%
- Population Mitotic Cells (%) [6]: 0%
- Population Normal (%) [6]: 100%
- Population Pyknosed Nuclei (%) [6]: 9%
- Population Tubulin-Different-Phenotype (%) [6]: 6%
- Total Cell Count [6]: 133
- Population Apoptotic (%) [7]: 81%
- Population Fragmented Nuclei (%) [7]: 25%
- Population Healthy Nuclei (%) [7]: 66%
- Population Hoechst High Intensity Objects (%) [7]: 1%
- Population Membrane Permeable-Phenotype (%) [7]: 8%
- Population Mitochondria Different-Phenotype (%) [7]: 1%
- Population Mitotic Cells (%) [7]: 18%
- Population Normal (%) [7]: 98%
- Population Pyknosed Nuclei (%) [7]: 7%
- Population Tubulin-Different-Phenotype (%) [7]: 2%
- Total Cell Count [7]: 284
- Population Apoptotic (%) [8]: 90%
- Population Fragmented Nuclei (%) [8]: 16%
- Population Healthy Nuclei (%) [8]: 77%
- Population Membrane Permeable-Phenotype (%) [8]: 4%
- Population Mitochondria Different-Phenotype (%) [8]: 4%
- Population Mitotic Cells (%) [8]: 10%
- Population Pyknosed Nuclei (%) [8]: 6%
- Population Tubulin-Different-Phenotype (%) [8]: 4%
- Total Cell Count [8]: 165
- Population Apoptotic (%) [9]: 92%
- Population Fragmented Nuclei (%) [9]: 13%
- Population Healthy Nuclei (%) [9]: 79%
- Population Hoechst High Intensity Objects (%) [9]: 1%
- Population Membrane Permeable-Phenotype (%) [9]: 3%
- Population Mitochondria Different-Phenotype (%) [9]: 2%
- Population Mitotic Cells (%) [9]: 7%
- Population Normal (%) [9]: 98%
- Population Pyknosed Nuclei (%) [9]: 7%
- Population Tubulin-Different-Phenotype (%) [9]: 3%
- Total Cell Count [9]: 348
- Population Apoptotic (%) [10]: 100%
- Population Fragmented Nuclei (%) [10]: 15%
- Population Healthy Nuclei (%) [10]: 72%
- Population Hoechst High Intensity Objects (%) [10]: 2%
- Population Membrane Permeable-Phenotype (%) [10]: 11%
- Population Mitochondria Different-Phenotype (%) [10]: 5%
- Population Mitotic Cells (%) [10]: 0%
- Population Normal (%) [10]: 97%
- Population Pyknosed Nuclei (%) [10]: 12%
- Population Tubulin-Different-Phenotype (%) [10]: 5%
- Total Cell Count [10]: 178
- Population Apoptotic (%) [11]: 92%
- Population Fragmented Nuclei (%) [11]: 24%
- Population Healthy Nuclei (%) [11]: 68%
- Population Hoechst High Intensity Objects (%) [11]: 2%
- Population Membrane Permeable-Phenotype (%) [11]: 9%
- Population Mitochondria Different-Phenotype (%) [11]: 2%
- Population Mitotic Cells (%) [11]: 7%
- Population Normal (%) [11]: 97%
- Population Pyknosed Nuclei (%) [11]: 7%
- Population Tubulin-Different-Phenotype (%) [11]: 3%
- Total Cell Count [11]: 383
- Population Apoptotic (%) [12]: 90%
- Population Fragmented Nuclei (%) [12]: 11%
- Population Healthy Nuclei (%) [12]: 83%
- Population Membrane Permeable-Phenotype (%) [12]: 3%
- Population Mitotic Cells (%) [12]: 9%
- Population Pyknosed Nuclei (%) [12]: 4%
- Total Cell Count [12]: 228
